This note sets out measurements from ChEMBL document CHEMBL1142637, “New caryophyllene derivatives from Betula litwinowii” (2000).

Values after ≈ are worked out from the molar mass of the structure shown.

Holding throughout (type): functional
One test relates to Fusarium solani. The test is described as follows: Antifungal activity against Fusarium solani at 200 ug/mL after 7 to 10 days by agar tube dilution technique relative to ketoconazole. In a few lines:
(§1)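 Agar tube dilution against plant pathogenic fungi. Compound in DMSO was mixed into molten SDA to a final 200 μg/mL and solidified as slants at room temperature. Slants were inoculated with 4×4 mm plugs cut from 1-week cultures and incubated 7–10 days at 29 °C. Linear growth (mm) was measured, and % inhibition was calculated against a DMSO-only medium control. Ketoconazole served as the reference drug.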

Another test relates to Pseudomonas aeruginosa. Description: Antibacterial activity against Pseudomonas aeruginosa after 24 hrs. An outline of the steps: (§2)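 Broth microdilution MIC. Compound stock in DMSO, serially diluted 1000 to 0.97 μg/mL in sterile distilled water. Bacteria were freshly grown in double-strength Mueller-Hinton broth and adjusted to 108 CFU/mL. Equal volumes of dilution and suspension were mixed. Sterile water well served as growth control, and dilutions without organism as negative control. After 37 °C for 24 h, MIC was read as the first well without turbidity.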

A further test deals with Escherichia coli. The test is described as follows: Antibacterial activity against Escherichia coli after 24 hrs. In a few lines: as §2
In another test the test system is Staphylococcus aureus. The test is described as follows: Antibacterial activity against Staphylococcus aureus after 24 hrs. In a few lines:
as §2

In the next test the test system is Ceratobasidium cereale. Description: Antifungal activity against Rhizoctonia cerealis at 200 ug/mL after 7 to 10 days by agar tube dilution technique. An outline of the steps:
as §1

The next test deals with Nakaseomyces glabratus. Description: Antifungal activity against Candida glabrata after 24 hrs. An outline of the steps:
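Broth microdilution: pure compound stock in DMSO, serially diluted from 1000 to 0.97 μg/mL in sterile distilled water. Each dilution was mixed with an equal volume of standardized C. glabrata suspension in yeast medium. Sterile water served as growth control, and dilutions without organism as negative control. After 24 h at 37 °C, MIC was read as the first well without turbidity.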

For another test, the system named is Akanthomyces muscarius. The test is described as follows: Antifungal activity against Cephalosporium ophidicola at 200 ug/mL after 7 to 10 days by agar tube dilution technique. In a few lines: as §1
The next test concerns Bacillus cereus. The test is described as follows: Antibacterial activity against Bacillus cereus after 24 hrs. An outline of the steps:
as §2

In the next test the test system is Micrococcus luteus. Description: Antibacterial activity against Micrococcus luteus after 24 hrs. In a few lines:
as §2

Another test concerns Drechslera. The test is described as follows: Antifungal activity against Drechslera sorokinianse at 200 ug/mL after 7 to 10 days by agar tube dilution technique relative to ketoconazole. In a few lines:
as §1

On to `C=C1CCC[C@H](CO)CC[C@@H]2[C@@H]1CC2(C)C`, for which the inhibition at 200 µg/mL in the test on Fusarium solani is 59%; in the test on Ceratobasidium cereale, 100%; with Akanthomyces muscarius it was 100%; with Drechslera it was 75%. Further, the minimum inhibitory concentration (MIC) in the test on Pseudomonas aeruginosa came to 250 µg/mL (≈ 1120 µM); in the test with Escherichia coli it was 250 µg/mL (≈ 1120 µM); in the test on Staphylococcus aureus, 250 µg/mL (≈ 1120 µM); against Nakaseomyces glabratus, 125 µg/mL (≈ 562 µM); against Bacillus cereus it was 125 µg/mL (≈ 562 µM); against Micrococcus luteus it was 250 µg/mL (≈ 1120 µM).
In turn, `CC(=O)N1CCN(c2ccc(OCC3COC(Cn4ccnc4)(c4ccc(Cl)cc4Cl)O3)cc2)CC1` (stereo unspecified) [KETOCONAZOLE] showed an MIC against Nakaseomyces glabratus of 62.5 µg/mL (≈ 118 µM).
Regarding `O=C(N[C@H](CO)[C@H](O)c1ccc([N+](=O)[O-])cc1)C(Cl)Cl` [CHLORAMPHENICOL], the MIC turned out to be 62.5 µg/mL (≈ 193 µM) in the test with Pseudomonas aeruginosa; 250 µg/mL (≈ 774 µM) with Escherichia coli; 7.81 µg/mL (≈ 24.2 µM) against Staphylococcus aureus; 125 µg/mL (≈ 387 µM) with Bacillus cereus; 125 µg/mL (≈ 387 µM) against Micrococcus luteus.

Usually inhibition stands for the drop in the measured response relative to a control, in per cent. As usually defined, the MIC is the lowest concentration found to suppress growth. A high value points to a less susceptible organism.
